These results are taken from ChEMBL document CHEMBL1128485, “(E)-4-(2-[[3-(indol-5-yl)-1-oxo-2-butenyl]amino]phenoxy)butyric acid derivatives: a new class of steroid 5 alpha-reductase inhibitors in the rat prostate. 1” (J Med Chem, 1995).

One test concerns the target Steroid 5-alpha-reductase (Rattus norvegicus) (UniProt P24008+P31214). Briefly: (§1) Inhibitory activity against Steroid 5-alpha-reductase in prostates from male rats. Type of test: tissue-based. Also noted: concentration or dose not given beside the values. To be noted: Prostate gland; concentration not given here. The procedure, abridged: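 Ventral prostate from male Wistar rats (200–300 g), homogenized in ice-cold 0.32 M sucrose, 1 mM DTT, 20 mM sodium phosphate pH 6.5. Particulate pellet spun at 140000g, stored at –80 °C, used at 1 mg protein. Reaction run in 40 mM phosphate pH 6.5 with 1 mM DTT, 150 µM NADPH and 3 µM [14C]testosterone. Compounds added in ethanol. Incubated 37 °C, 20 min, extracted with ethyl acetate. [14C]T and DHT measured by TLC radioscan. IC50 given as mean ± SE of three experiments.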
With `C/C(=C\C(=O)Nc1ccccc1OCCCC(=O)O)c1ccc2c(ccn2C2c3ccccc3CCc3ccccc32)c1`, the inhibition (commonly the change of the read-out against control, counted positive when it falls) is 31%.
Compound `C/C(=C\C(=O)Nc1cc(C)ccc1OCCCC(=O)O)c1ccc2c(ccn2C(c2ccccc2)c2ccccc2)c1` registered an inhibition of 45%.
Same read-out and setting: as for `C/C(=C\C(=O)N(C)c1ccccc1OCCCC(=O)O)c1ccc2c(ccn2C(C)c2ccccc2)c1` (stereo unspecified), the figure is 8%; as for `C/C(=C\C(=O)Nc1ccccc1OCCCC(=O)O)c1ccc2c(ccn2C2CCCCC2)c1`, 48%.
As for `C/C(=C\C(=O)Nc1cc(F)ccc1OCCCC(=O)O)c1ccc2c(ccn2C(c2ccccc2)c2ccccc2)c1`, the inhibition amounted to 52%.
The compound `C/C(=C\C(=O)Nc1cc(Cl)ccc1OCCCC(=O)O)c1ccc2c(ccn2C(c2ccccc2)c2ccccc2)c1` displayed an inhibition of 38%.
`CCCC(CCC)n1ccc2cc(/C(C)=C/C(=O)Nc3cccc(OCCCC(=O)O)c3)ccc21` came in with an inhibition of 19%.
For the compound `CCCC(CCC)n1ccc2cc(/C(C)=C/C(=O)Nc3ccc(OCCCC(=O)O)cc3)ccc21`, the inhibition worked out at 28%.
In turn, `C/C(=C\C(=O)Nc1ccccc1OCCCC(=O)O)c1ccc2c(ccn2C(C)c2ccc3ccccc3c2)c1` (stereo unspecified) registered an inhibition of 26%.

A further test addresses T1, Steroid 5-alpha-reductase (Rattus norvegicus, UniProt P24008+P31214).
T1 sequence (P24008 whole entry): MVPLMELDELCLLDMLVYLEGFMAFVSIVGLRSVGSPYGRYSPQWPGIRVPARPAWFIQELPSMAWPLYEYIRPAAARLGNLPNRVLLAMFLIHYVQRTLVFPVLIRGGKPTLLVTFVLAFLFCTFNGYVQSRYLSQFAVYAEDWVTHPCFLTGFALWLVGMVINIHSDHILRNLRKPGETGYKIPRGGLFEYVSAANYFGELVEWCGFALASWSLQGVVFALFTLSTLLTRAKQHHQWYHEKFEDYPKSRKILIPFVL
T1 sequence (P31214 whole entry): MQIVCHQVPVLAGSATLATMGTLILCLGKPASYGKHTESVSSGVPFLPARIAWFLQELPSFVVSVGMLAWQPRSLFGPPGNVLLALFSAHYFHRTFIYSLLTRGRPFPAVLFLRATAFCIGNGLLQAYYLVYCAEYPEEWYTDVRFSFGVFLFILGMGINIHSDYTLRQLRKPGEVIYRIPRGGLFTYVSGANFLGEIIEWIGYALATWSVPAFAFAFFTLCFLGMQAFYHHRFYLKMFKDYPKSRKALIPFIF
The test is described as §1. It is filed as tissue-based, Prostate gland.
Details: not given
The procedure, abridged: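 Ventral prostate from male Wistar rats (200–300 g), homogenized in ice-cold 0.32 M sucrose, 1 mM DTT, 20 mM sodium phosphate pH 6.5. Particulate pellet spun at 140000g, stored at –80 °C, used at 1 mg protein. Compounds added in ethanol. Incubated 37 °C, 20 min, extracted with ethyl acetate. [14C]T and DHT measured by TLC radioscan. IC50 given as mean ± SE of three experiments.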
For `C/C(=C\C(=O)Nc1ccccc1OCCCC(=O)O)c1ccc2c(ccn2C(c2ccccc2)c2ccncc2)c1` (stereo unspecified), the IC50 (as a rule, the concentration that gives 50% inhibition) came out at 26 nM.
`CCCC(c1ccccc1)n1ccc2cc(/C(C)=C/C(=O)Nc3ccccc3OCCCC(=O)O)ccc21` (stereo unspecified): the IC50 is listed as 9.1 nM.
`C/C(=C\C(=O)Nc1ccccc1OCCCC(=O)O)c1ccc2c(ccn2Cc2ccc(C(C)(C)C)cc2)c1` showed a half-maximal inhibitory concentration (IC50) of 170 nM.
`CCCCCn1ccc2cc(/C(C)=C/C(=O)Nc3ccccc3OCCCC(=O)O)ccc21` displayed an IC50 of 23 nM.
Turning to `CCCCC(C)n1ccc2cc(/C(C)=C/C(=O)Nc3ccccc3OCCCC(=O)O)ccc21` (stereo unspecified), the IC50 is 6 nM.
Regarding `C/C(=C\C(=O)Nc1ccccc1OCCCC(=O)O)c1ccc2c(ccn2C(c2ccc(C)cc2)c2ccc(C)cc2)c1`, the IC50 is recorded as 8.8 nM.
`C/C(=C\C(=O)Nc1ccccc1OCCCC(=O)O)c1ccc2c(ccn2C)c1`: the IC50 is 780 nM.
The compound `C/C(=C\C(=O)Nc1ccccc1OCCCC(=O)O)c1ccc2c(ccn2C(C)c2ccccc2)c1` (stereo unspecified) registered an IC50 of 19 nM.
The same measure, in the same setting: as for `C/C(=C\C(=O)Nc1ccccc1OCCCC(=O)O)c1ccc2c(ccn2C(c2ccccc2)c2ccccc2)c1`, the figure is 5.6 nM.
Same read-out and setting: next, `CCCn1ccc2cc(/C(C)=C/C(=O)Nc3ccccc3OCCCC(=O)O)ccc21`: 190 nM; `CCCC(C)n1ccc2cc(/C(C)=C/C(=O)Nc3ccccc3OCCCC(=O)O)ccc21` (stereo unspecified): 7.8 nM.
Compound `COc1ccc(Cn2ccc3cc(/C(C)=C/C(=O)Nc4ccccc4OCCCC(=O)O)ccc32)cc1` returned an IC50 of 480 nM.
On the same count and under the same terms, next, `C/C(=C\C(=O)Nc1ccccc1OCCCC(=O)O)c1ccc2c(ccn2C(c2ccccc2C)c2ccccc2C)c1`: 19 nM; `CCC(c1ccccc1)n1ccc2cc(/C(C)=C/C(=O)Nc3ccccc3OCCCC(=O)O)ccc21` (stereo unspecified): 19 nM; `C/C(=C\C(=O)Nc1cccc(F)c1OCCCC(=O)O)c1ccc2c(ccn2C(c2ccccc2)c2ccccc2)c1`: 15 nM.
`C/C(=C\C(=O)Nc1ccc(F)cc1OCCCC(=O)O)c1ccc2c(ccn2C(c2ccccc2)c2ccccc2)c1` came in with an IC50 of 3.6 nM.
The compound `CCCCC(c1ccccc1)n1ccc2cc(/C(C)=C/C(=O)Nc3ccccc3OCCCC(=O)O)ccc21` (stereo unspecified) registered an IC50 of 9.8 nM.
In turn, `CCCCC(CCCC)n1ccc2cc(/C(C)=C/C(=O)Nc3ccccc3OCCCC(=O)O)ccc21` showed an IC50 of 21 nM.
In the case of `CCCCC(CC)n1ccc2cc(/C(C)=C/C(=O)Nc3ccccc3OCCCC(=O)O)ccc21` (stereo unspecified), the IC50 was 7.1 nM.
The same measure, in the same setting: next, `C/C(=C\C(=O)Nc1ccccc1OCCCC(=O)O)c1ccc2c(ccn2Cc2ccc(C)cc2)c1`: 88 nM.
In turn, `CCCCn1ccc2cc(/C(C)=C/C(=O)Nc3ccccc3OCCCC(=O)O)ccc21` had an IC50 of 43 nM.
Same read-out and setting: as for `C/C(=C\C(=O)Nc1ccccc1OCCCC(=O)O)c1ccc2c(ccn2C(c2ccccc2)c2cccnc2)c1` (stereo unspecified), the figure is 47 nM; as for `C/C(=C\C(=O)Nc1ccccc1OCCCC(=O)O)c1ccc2c(ccn2C(c2ccccc2)c2ccc(C(F)(F)F)cc2)c1` (stereo unspecified), 8.1 nM.
In the case of `C/C(=C\C(=O)Nc1ccccc1OCCCC(=O)O)c1ccc2c(ccn2CC(C)C)c1`, the IC50 was 160 nM.
`C/C(=C\C(=O)Nc1ccc(C)cc1OCCCC(=O)O)c1ccc2c(ccn2C(c2ccccc2)c2ccccc2)c1` had an IC50 of 14 nM.
Compound `CCCCCCn1ccc2cc(/C(C)=C/C(=O)Nc3ccccc3OCCCC(=O)O)ccc21` had an IC50 of 77 nM.
As to `C/C(=C\C(=O)Nc1ccccc1OCCCC(=O)O)c1ccc2c(ccn2Cc2cccc(C)c2)c1`, the IC50 is given as 250 nM.
Regarding `C/C(=C\C(=O)Nc1ccccc1OCCCC(=O)O)c1ccc2c(ccn2C(CC(C)C)c2ccccc2)c1` (stereo unspecified), the IC50 came out at 6.3 nM.
Take `COc1ccc(C(c2ccc(OC)cc2)n2ccc3cc(/C(C)=C/C(=O)Nc4ccccc4OCCCC(=O)O)ccc32)cc1`: the IC50 was 9.8 nM.
For the compound `C/C(=C\C(=O)Nc1ccccc1OCCCC(=O)O)c1ccc2c(ccn2C(c2ccccc2)C(C)C)c1` (stereo unspecified), the IC50 was determined as 25 nM.
Same read-out and setting: as for `C/C(=C\C(=O)Nc1ccccc1OCCCC(=O)O)c1ccc2c(ccn2C(c2ccc(Cl)cc2)c2ccc(Cl)cc2)c1`, the figure is 25 nM.
Consider `CCCC(CC)n1ccc2cc(/C(C)=C/C(=O)Nc3ccccc3OCCCC(=O)O)ccc21` (stereo unspecified), for which the IC50 came out at 9.3 nM.
With `C/C(=C\C(=O)Nc1ccccc1OCCCC(=O)O)c1ccc2c(ccn2CC(C)(C)C)c1.Cc1ccccc1`, the IC50 worked out at 84 nM.
The same measure, in the same setting: next, `C/C(=C\C(=O)Nc1ccccc1OCCCC(=O)O)c1ccc2c(ccn2C(C(C)C)C(C)C)c1`: 14 nM.
For the compound `COc1ccc(C(c2ccccc2)n2ccc3cc(/C(C)=C/C(=O)Nc4ccccc4OCCCC(=O)O)ccc32)cc1` (stereo unspecified), the IC50 was found to be 8.8 nM.
Turning to `CCCC(C(C)C)n1ccc2cc(/C(C)=C/C(=O)Nc3ccccc3OCCCC(=O)O)ccc21` (stereo unspecified), the IC50 stood at 7.2 nM.
The compound `C/C(=C\C(=O)Nc1ccccc1OCCCC(=O)O)c1ccc2c(ccn2C(c2ccccc2)c2ccccn2)c1` (stereo unspecified) gave an IC50 of 37 nM.
Same read-out and setting: as for `CCCCCC(CCCCC)n1ccc2cc(/C(C)=C/C(=O)Nc3ccccc3OCCCC(=O)O)ccc21`, the figure is 25 nM.
Compound `CCCCCC(c1ccccc1)n1ccc2cc(/C(C)=C/C(=O)Nc3ccccc3OCCCC(=O)O)ccc21` (stereo unspecified) came in with an IC50 of 25 nM.
Turning to `C/C(=C\C(=O)Nc1ccccc1OCCCC(=O)O)c1ccc2c(ccn2Cc2ccc(C(F)(F)F)cc2)c1`, the IC50 is on record as 300 nM.
For `C/C(=C\C(=O)Nc1ccccc1OCCCC(=O)O)c1ccc2c(ccn2Cc2ccccc2C)c1`, the IC50 was 69 nM.
As to `CCC(C)n1ccc2cc(/C(C)=C/C(=O)Nc3ccccc3OCCCC(=O)O)ccc21` (stereo unspecified), the IC50 came out at 67 nM.
`CCCCCCCn1ccc2cc(/C(C)=C/C(=O)Nc3ccccc3OCCCC(=O)O)ccc21` had an IC50 of 120 nM.
For `CCCCc1ccc(Cn2ccc3cc(/C(C)=C/C(=O)Nc4ccccc4OCCCC(=O)O)ccc32)cc1`, the IC50 stood at 100 nM.
Same read-out and setting: next, `C/C(=C\C(=O)Nc1ccccc1SCCCC(=O)O)c1ccc2c(ccn2C(c2ccccc2)c2ccccc2)c1`: 39 nM; `C/C(=C\C(=O)Nc1ccccc1OCCCC(=O)O)c1ccc2c(ccn2Cc2ccc(F)cc2)c1`: 97 nM; `CC(C)=CCn1ccc2cc(/C(C)=C/C(=O)Nc3ccccc3OCCCC(=O)O)ccc21`: 120 nM.
